An excerpt weighted towards active compounds, which were near 3.6% of everything screened.
ZTA counter: counter-screen for EBNA-1 inhibitors: inhibitors of Epstein-Barr virus ZTA. ZTA-DNA binding, fluorescence polarization. 0.15% of 320,000 active. P03206. inhibition, % at 11 µM; in the data active = inhibition above about 33%
Target sequence (P03206 whole entry, looked up): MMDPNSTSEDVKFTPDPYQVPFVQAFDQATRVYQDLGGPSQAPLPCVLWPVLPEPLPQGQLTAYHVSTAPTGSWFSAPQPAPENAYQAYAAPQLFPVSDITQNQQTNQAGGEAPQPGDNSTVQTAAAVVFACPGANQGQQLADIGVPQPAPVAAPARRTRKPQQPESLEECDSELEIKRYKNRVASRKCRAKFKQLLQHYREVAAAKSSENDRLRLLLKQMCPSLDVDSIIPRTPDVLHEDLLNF
FID counter: fluorescent intercalator displacement, NS3 helicase counter-screen; AID 1845; inhibition, % at 7.9 µM; 0.17% of 290,000 active; DNA fluorescent intercalator displacement, fluorescence; in the data active = inhibition above about 37%;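 note: 0% = vehicle and 100% = reference compound; higher means more ethidium bromide displaced from hairpin DNA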
NS3 helicase inh: blocks Hepatitis C virus NS3 helicase unwinding. NS3 helicase DNA unwinding, Cy5 molecular beacon fluorescence. AID 1800. 0.56% of 290,000 active. inhibition, % at 10.9 µM;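 active = inhibition above the mean of all tested compounds plus 3 SD, set per campaign, cut at about 35% in these data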;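 note: 0% = DMSO wells and 100% = thioflavine S control wells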
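Assay system – hepatitis C virus NS3 helicase domain fragment enzyme · Buffer or medium – MOPS pH 6.5, MgCl2, DTT, Tween20, BSA · Reagent – Cy5/quencher beacon DNA duplex and ATP to start · Compound – single 10.9 µM dose · Timing – 1 h at 25 °C · Technique – Cy5 beacon fluorescence read at start and 1 h · Measure – % inhibition of unwinding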
FGF22 binding: binders of recombinant human FGF22 by thermal shift; SYPRO orange fluorescence; percent of sucrose octasulfate shift, DMSO zero; activity (Tm shift, normalised), % at 9.99 µM; 1.5% of 340,000 active; AID 651658;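 active = mean Tm shift, scaled 0 neutral to 100 positive control, at about 1.3% or above, every replicate too, limit read from the data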
Target sequence (Q9HCT0 whole entry, looked up): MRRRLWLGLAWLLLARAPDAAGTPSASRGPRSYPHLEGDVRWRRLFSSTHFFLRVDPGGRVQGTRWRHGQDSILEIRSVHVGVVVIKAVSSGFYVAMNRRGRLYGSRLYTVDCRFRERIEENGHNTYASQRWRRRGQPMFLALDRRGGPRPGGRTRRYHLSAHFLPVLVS
EBNA-1 inhibitor: blocks EBNA-1 binding to DNA; EBNA-1 DNA binding, fluorescence polarization; inhibition, % at 14.8 µM; 0.34% of 300,000 active; AID 1950; in the data active = inhibition above about 28%
NR3A LBD binder: NR3A (human) ligand-binding domain modulation; NR3A LBD differential scanning fluorimetry, Tm shift; 0% = protein alone, 100% = glycine-bound protein; Tm shift relative to glycine control, % at 25 µM; 2.5% of 340,000 active; AID 1259313;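 active = melting temperature shift of at least 10% of the positive control shift, at one fixed dose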
An asterisk follows results filed as active; x = no result shown.

SMILES	ZTA counter	FID counter	NS3 helicase inh	FGF22 binding	EBNA-1 inhibitor	NR3A LBD binder
CCC(=O)Nc1ccc2c(c1)C(=O)N(C)C[C@@H](OC)[C@H](C)CN(C(=O)COC)[C@H](C)CO2	x	x	x	0	x	x
COc1ccc2nc(C)cc(SCC(=O)N/N=C/c3ccccc3)c2c1	12	11	-18	x	4	-3
COC(=O)Nc1ccc(S(=O)(=O)Nc2ccc(C(=O)O)cc2)cc1	-13	6	7	43*	-2	-2
C#CCOCCOCCOCCNc1nc(N2CCN(C(=O)[C@H]([C@@H](C)CC)n3cc([C@@H](N)Cc4ccc(O)cc4)nn3)CC2)nc(N2CCN(C(=O)[C@H](CCCCN)n3cc([C@@H](N)CC(C)C)nn3)CC2)n1	-13	45*	-57	x	10	x
Cc1noc(NS(=O)(=O)c2ccc(NC(=O)/C=C/c3ccccc3)cc2)c1C	x	x	x	1.4*	x	-2
COc1ccc(S(=O)(=O)N(C)C[C@@H]2Oc3ccc(NS(=O)(=O)c4c(C)noc4C)cc3C(=O)N([C@H](C)CO)C[C@@H]2C)cc1	x	x	x	0	x	x
O=[N+]([O-])c1ccccc1N/N=C/c1cccc(O)c1O	-4	9	0	0	17	0
O=C(C1CCCC1)N1CCCCN2[C@@H](CO)[C@H](c3ccc(C#CC4CC4)cc3)[C@@H]2C1	x	x	x	0	x	x
CCOc1ccc(S(=O)(=O)Nc2cccc(OC)c2)cc1	-8	-4	-5	x	10	11*
COc1ccccc1CC(NC(C)=O)C(=O)NC1CCN(C(=O)c2ccc([N+](=O)[O-])cc2)CC1 (stereo unspecified)	-2	-15	0	44*	-2	0
N#Cc1ccc(C(=O)Nc2cc(S(=O)(=O)N3CCOCC3)ccc2N2CCCC2)cc1	x	x	x	0	x	-4
O=C(Nc1cccc(Cl)c1)OCCOC(=O)Nc1cccc(Cl)c1	x	x	x	x	x	29*
CC(C)=CCC12Oc3cc(O)ccc3C1(O)Oc1cc3c(c(O)c1C2=O)C=CC(C)(C)O3 (stereo unspecified)	6	x	x	x	1	12*
Cc1ccc(/C=N/NC(=O)CCCOc2ccc(Cl)cc2Cl)cc1	-2	-10	-7	x	10	12*
C[C@@H]1CN([C@H](C)CO)C(=O)Cc2cc(NC(=O)Cc3ccccc3)ccc2O[C@@H]1CN(C)Cc1ccc(C(=O)O)cc1	x	x	x	0	x	x
COc1cccc(S(=O)(=O)N[C@@H]2C=C[C@H](CC(=O)NC3Cc4ccccc4C3)O[C@H]2CO)c1	x	x	x	0	x	x
CSc1nsc(SCC(=O)Nc2nc3ccc(C)cc3s2)n1	10	2	2	0	32*	4
O=C(NCCCc1ccccc1)c1ccc(-n2cncn2)c([N+](=O)[O-])c1	-6	x	x	0	2	1
C[C@H](CO)N1C[C@H](C)[C@H](CN(C)S(=O)(=O)c2cccc(F)c2)Oc2ncccc2C1=O	x	x	x	1	x	x
O=C(Nc1ccccc1)N1C[C@@H]2[C@H](c3ccccc31)[C@@H](CO)N2Cc1ccc(F)cc1	x	x	x	-1	x	x
CCOCCCNC(=S)NCCCNc1nc2ccc(C)cc2cc1C#N	0	4	-25	1	-5	x
Cc1ccc(-c2nc3ccc(C(=O)O)cc3nc2-c2ccc(C)cc2)cc1	-12	-17	23	x	4	-1
C[C@@H]1CCCCO[C@H](CN(C)Cc2ccc(C(=O)O)cc2)[C@H](C)CN([C@@H](C)CO)C(=O)c2cc(NS(=O)(=O)c3cn(C)cn3)ccc2O1	x	x	x	1.3*	x	x
C[C@@H]1CCCCO[C@H](CN(C)C(=O)Nc2ccc3c(c2)OCO3)[C@H](C)CN([C@H](C)CO)C(=O)c2cc(NC(=O)c3ccccc3)ccc2O1	x	x	x	1	x	x
COc1ccc(C(=O)Nc2nc3ccccc3s2)cc1	6	-1	24	1	-1	26*
SMILES	ZTA counter	FID counter	NS3 helicase inh	FGF22 binding	EBNA-1 inhibitor	NR3A LBD binder
O=S(=O)(Nc1cccc2ccccc12)c1cccs1	14	-8	-3	0	0	1
CCN(CC)C(=O)Oc1cc(=O)n(C)c2ccccc12	4	-5	-1	x	7	25*
O=C(C[C@H]1C=C[C@H](NC(=O)C2CCOCC2)[C@H](CO)O1)NCC1CC1	x	x	x	1	x	x
COc1ccc(CNS(=O)(=O)CCNC(=O)c2ccc3c(c2)OCO3)cc1	7	x	x	0	-3	-1
CCOc1ccc(C2=C(C=C(C#N)C#N)C(c3ccccc3)c3ccccc3O2)cc1 (stereo unspecified)	10	-12	-3	0	-7	-5
Nc1cc(=O)[nH]n1C1CCCCC1	3	-2	12	43*	2	1
CN(C)C(=O)[C@@]1(Cc2ccccc2)COC(c2ccc(OCCCO)cc2)=N1	x	x	x	0	x	x
CCOC(=O)c1c(NC(=O)C2CC2)sc(C)c1CC	5	-5	5	x	7	11*
Cc1ccc(S(=O)(=O)N2CCN(CCc3ccncc3)CC2)cc1	x	x	x	0	x	11*
CC=Cc1ccc2n(c1=O)C[C@H]1[C@H](CO)[C@@H](C(=O)Nc3ccccc3)N(CC3CCCC3)[C@@H]21 (mixture of isomers)	x	x	x	0	x	x
O=C(COC(=O)CCCCCN=C1NS(=O)(=O)c2ccccc21)Nc1ccc(Cl)c(Cl)c1	0	-9	-2	0	-5	22*
C[C@H]1CN([C@@H](C)CO)S(=O)(=O)c2ccc(-c3cncnc3)cc2O[C@@H]1CN(C)Cc1ccncc1	x	x	x	0	x	x
Cc1ccc(C(=O)N/C(=C\c2ccc(Br)cc2)c2nc(=S)[nH][nH]2)cc1	-19	-13	21	0	-4	9
C=CCN(CC=C)C(=S)NC(=O)Cc1cccc2ccccc12	3	-7	8	43*	-21	-6
COc1ccccc1NC(=O)Nc1nc2ccc(S(N)(=O)=O)cc2s1	-6	4	-34	0	2	20*
O=C(OCC(=O)N1CCN(C(=O)c2ccco2)CC1)c1ccc(Cl)cc1	-26	x	x	0	x	0
CCCn1nnc2ccccc2c1=O	1	-3	1	x	13	-4
CCOC(=O)C(Oc1ccc2c(-c3ccccc3)cc(=O)oc2c1)c1ccccc1 (stereo unspecified)	1	-28	-6	0	-4	11*
CC1=CC(C)(C)NC(=S)N1c1ccc([N+](=O)[O-])cc1	x	x	x	43*	x	-3
CCOC(=O)Sc1nc2ncncc2[nH]1	x	x	x	43*	x	0
O=C(Nc1cccc(Cl)c1)Nc1nnc(-c2ccncc2)s1	7	-6	2	0	11	27*

Screening data from PubChem.
